# Source: ChEMBL document CHEMBL1124354, “Potential antiatherosclerotic agents. 6. Hypocholesterolemic trisubstituted urea analogues” (J Med Chem, 1989)
# pIC50: −log10 of the molar value.
# Key:
# [1] = target: T1, Sterol O-acyltransferase 1 (Rattus norvegicus, UniProt O70536); experiment: In vitro inhibitory concentration against acyl coenzyme A:cholesterol acyltransferase derived from rat adrenals
# T1 sequence (O70536 whole entry): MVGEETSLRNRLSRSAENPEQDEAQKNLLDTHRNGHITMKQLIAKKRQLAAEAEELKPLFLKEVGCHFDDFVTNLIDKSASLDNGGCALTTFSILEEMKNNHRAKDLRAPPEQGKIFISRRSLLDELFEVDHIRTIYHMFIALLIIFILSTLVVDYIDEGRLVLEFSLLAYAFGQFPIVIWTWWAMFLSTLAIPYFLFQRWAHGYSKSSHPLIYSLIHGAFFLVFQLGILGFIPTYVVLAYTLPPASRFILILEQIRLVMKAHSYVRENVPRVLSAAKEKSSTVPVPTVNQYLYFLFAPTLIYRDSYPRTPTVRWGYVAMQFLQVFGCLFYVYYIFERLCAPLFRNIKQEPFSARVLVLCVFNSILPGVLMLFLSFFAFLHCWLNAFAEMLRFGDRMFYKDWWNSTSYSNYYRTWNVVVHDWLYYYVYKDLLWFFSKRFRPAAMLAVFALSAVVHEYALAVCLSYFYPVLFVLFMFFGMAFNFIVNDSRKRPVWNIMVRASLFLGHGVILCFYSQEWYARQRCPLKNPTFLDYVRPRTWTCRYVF
# How it was run: (§1)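 Rat adrenal homogenate in 0.2 M KH2PO4 buffer pH 7.4, 1000g supernatant (microsomal fraction) as enzyme; preincubated with BSA and test compound at graded concentrations, 37 °C 10 min, then [14C]oleoyl-CoA 0.4 µCi, 37 °C 30 min. Lipids extracted, cholesteryl ester isolated by TLC and counted. Triplicate tubes per concentration; IC50 by linear regression of means.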
# [2] = target: T2, Sterol O-acyltransferase 1 (Rattus norvegicus) (UniProt O70536); experiment: (§2) In vitro percentage inhibition against acyl coenzyme A:cholesterol acyltransferase derived from rat adrenals; parameters: concentration or dose not given beside the values; settings: concentration not given here
# T2 sequence (whole entry): T1 sequence (O70536 whole entry)
# How it was run: (§3)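 Rat adrenal 1000g supernatant (microsomal ACAT) in 0.2 M KH2PO4 pH 7.4 with BSA; test compound at final 5.2 µg/mL, preincubated 37 °C 10 min; [14C]oleoyl-CoA (0.4 µCi) added, 37 °C 30 min. Cholesteryl ester separated by TLC, scintillation counted; mean percent inhibition against compound-free control.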
# [3] = target: T1, Sterol O-acyltransferase 1; experiment: In vitro inhibitory concentration against Acyl coenzyme A:cholesterol acyltransferase derived from rat adrenals; how it was run: as §1
# [4] = target: T2, Sterol O-acyltransferase 1 (Rattus norvegicus); experiment: Serum hypolipidemic activity in rats; assay type: functional
# How it was run: (§4)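 Male CD-1 Sprague-Dawley rats, 140–150 g, fed 1% cholesterol/0.5% cholic acid diet with compound admixed at 0.01% (about 10 mg/kg/day) for 7 days. Serum and liver cholesterol measured by Technicon autoanalyzer methods; expressed as percent of control.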
# [5] = target: T2, Sterol O-acyltransferase 1 (Rattus norvegicus); experiment: Liver hypolipidemic activity in rats; assay type: functional; how it was run: as §4
# [6] = target: T2, Sterol O-acyltransferase 1 (Rattus norvegicus); experiment: In vitro percentage inhibition against Acyl coenzyme A:cholesterol acyltransferase derived from rat adrenals; parameters: concentration or dose not given beside the values; settings: concentration not given here; how it was run: as §3
# [7] = tested on: Oryctolagus cuniculus; experiment: Compound was evaluated for rabbit serum cholesterol level at dose 35 mg/kg per day on day 35; assay type: functional
# How it was run: (§5)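 Male New Zealand rabbits (2.5–3.0 kg) on rabbit pellets with 0.4% cholesterol and peanut oil for one week, then bled and grouped by plasma sterol. Drug mixed in diet (6% peanut oil) at 0.25, 0.075 or 0.025% for five weeks, about 109.6, 34.5 or 11.2 mg/kg/day. Dietary cholesterol adjusted weekly (0.30–0.35%). Aortic balloon denudation on day 7 of dosing.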
# [8] = tested on: Oryctolagus cuniculus; experiment: Compound was evaluated for rabbit serum cholesterol level at dose 35 mg/kg per day on day 0; assay type: functional; how it was run: as §5
# [9] = tested on: Oryctolagus cuniculus; experiment: Compound was evaluated for rabbit serum cholesterol level at dose 110 mg/kg per day on day 35; assay type: functional; how it was run: as §5
# [10] = tested on: Oryctolagus cuniculus; experiment: Compound was evaluated for rabbit serum cholesterol level at dose 11 mg/kg per day on day 7; assay type: functional; how it was run: as §5
# [11] = tested on: Oryctolagus cuniculus; experiment: Compound was evaluated for rabbit serum cholesterol level at dose 11 mg/kg per day on day 21; assay type: functional; how it was run: as §5
# [12] = tested on: Oryctolagus cuniculus; experiment: Compound was evaluated for rabbit serum cholesterol level at dose 11 mg/kg per day on day 0; assay type: functional; how it was run: as §5
# [13] = tested on: Oryctolagus cuniculus; experiment: Compound was evaluated for rabbit serum cholesterol level at dose 35 mg/kg per day on day 7; assay type: functional; how it was run: as §5
# [14] = tested on: Oryctolagus cuniculus; experiment: Compound was evaluated for rabbit serum cholesterol level at dose 110 mg/kg per day on day 7; assay type: functional; how it was run: as §5
# [15] = tested on: Oryctolagus cuniculus; experiment: Compound was evaluated for rabbit serum cholesterol level at dose 110 mg/kg per day on day 0; assay type: functional; how it was run: as §5
# [16] = tested on: Oryctolagus cuniculus; experiment: Compound was evaluated for rabbit serum cholesterol levels for a dose of 110 mg/kg per day on day 21; assay type: functional; how it was run: as §5
# [17] = tested on: Oryctolagus cuniculus; experiment: Compound was evaluated for rabbit serum cholesterol level at dose 35 mg/kg per day on day 21; assay type: functional; how it was run: as §5
# [18] = tested on: Oryctolagus cuniculus; experiment: Compound was evaluated for rabbit serum cholesterol level at dose 11 mg/kg per day on day 35; assay type: functional; how it was run: as §5
# [19] = target: T2, Sterol O-acyltransferase 1 (Rattus norvegicus); experiment: In vitro percentage inhibition against ACAT derived from rat adrenals; settings: concentration not given here; how it was run: as §3
# [20] = target: T1, Sterol O-acyltransferase 1; experiment: In vitro inhibitory concentration against ACAT derived from rat adrenals; how it was run: as §1
# [21] = target: T2, Sterol O-acyltransferase 1 (Rattus norvegicus); experiment: as §2; settings: concentration not given here
# How it was run: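 Rat adrenals homogenized in 0.2 M KH2PO4 (pH 7.4), spun at 1000g for 15 min at 5 °C; supernatant used as enzyme. Preincubated with BSA and test compound (final 5.2 µg/mL) at 37 °C for 10 min, then [14C]oleoyl-CoA (0.4 µCi) added for 30 min at 37 °C. Cholesteryl ester isolated by TLC and counted. Mean percent inhibition versus control without compound.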
# [22] = target: T2, Sterol O-acyltransferase 1 (Rattus norvegicus); experiment: In vitro percentage inhibition againstAcyl coenzyme A:cholesterol acyltransferase derived from rat adrenals; settings: concentration not given here; how it was run: as §3
# [23] = target: T2, Sterol O-acyltransferase 1 (Rattus norvegicus); experiment: In vitro percentage inhibition against Acyl coenzyme A:cholesterol acyltransferase derived from rat adrenals; settings: concentration not given here
pIC50 [1],inhibition [2] [%],pIC50 [3],SS [4] [%],LS [5] [%],inhibition [6] [%],Compound,further results
5.11,94,–,–,–,–,O=C(Nc1cccc(Cl)c1)N(Cc1ccccc1)Cc1ccccc1,–
–,–,5.12,72,62,–,CCCCN(Cc1ccccc1)C(=O)Nc1ccc(Cl)cc1C,–
–,–,6.14,65,15,91,CCCCCCCN(CCCCCCC)C(=O)Nc1ccc(C)cc1C,–
–,–,6.20,71,66,64,CCCCCCCCCCN(CCCCCCCCCC)C(=O)Nc1ccc(C)cc1C,–
5.17,–,–,62,64,–,Cc1c(Cl)cccc1NC(=O)N(CCC(C)(C)C)Cc1cccs1,–
5.39,80,–,87,93,–,CCCCN(CCCC)C(=O)Nc1cccc(Cl)c1C,–
–,–,–,99,107,–,CCCCN(C(=O)Nc1ccc(C)cc1C)c1ccccc1,inhibition [19]: 70%; pIC50 [20]: 4.67
5.17,–,–,66,73,–,CC(C)(C)CCN(Cc1cccs1)C(=O)Nc1ccc(F)cc1F,–
6.01,–,–,58,56,–,CC(C)(C)CCN(Cc1cccs1)C(=O)Nc1c(Cl)cc(Cl)cc1Cl,–
–,–,4.72,84,97,94,Cc1ccc(NC(=O)N(Cc2ccccc2)Cc2ccccc2)cc1Cl,–
5.01,81,–,81,78,–,CCCCN(CCCC)C(=O)Nc1ccc(C)cc1C,–
5.33,89,–,66,65,–,Cc1ccc(NC(=O)N(CCC(C)C)CCC(C)C)c(C)c1,–
–,–,5.08,–,–,84,Cc1c(Cl)cccc1NC(=O)N(Cc1ccccc1)Cc1ccccc1,–
5.25,88,–,64,46,–,CCCCN(Cc1ccc2c(c1)OCO2)C(=O)Nc1ccc(C)cc1C,–
5.04,94,–,63,100,–,CCCCc1ccc(NC(=O)N(CCCC)CCCC)cc1,–
–,–,5.40,–,–,86,O=C(Nc1cc(Cl)cc(Cl)c1)N(Cc1ccccc1)Cc1ccccc1,–
5.02,96,–,–,–,–,CCOc1ccc(NC(=O)N(Cc2ccccc2)Cc2ccccc2)cc1,–
–,–,6.32,56,28,–,CCCCCCCN(Cc1cccs1)C(=O)Nc1cc(Cl)c(Cl)cc1Cl,–
–,–,6.48,59,36,95,CCCCCCN(CCCCCC)C(=O)Nc1ccc(C)cc1C,–
4.98,87,–,–,–,–,CCCCN(CCCC)C(=O)Nc1ccc(Cl)c(C(F)(F)F)c1,–
5.19,91,–,110,98,–,CCCCN(CCCC)C(=O)Nc1ccc(C)c(Cl)c1,–
–,–,–,82,49,–,CCCCCN(CCCCC)C(=O)Nc1ccc(C)cc1C,inhibition [19]: 90%; pIC50 [20]: 6.02
–,–,–,97,66,71,Cc1ccc(Cl)cc1NC(=O)N(Cc1ccccc1)Cc1ccccc1,–

# More lines, now with the values behind:
Compound,pIC50 [1],inhibition [2] [%],pIC50 [3],SS [4] [%],LS [5] [%],inhibition [6] [%],further results
CCCCN(CCCC)C(=O)Nc1cc(Cl)cc(Cl)c1,5.36,79,–,76,93,–,–
O=C(Nc1cccc(C(F)(F)F)c1)N(Cc1ccccc1)Cc1ccccc1,–,–,5.54,–,–,94,–
Cc1cc(C)c(NC(=O)N(Cc2ccccc2)Cc2ccccc2)c(C)c1,–,–,5.43,32,28,37,–
CCCCN(Cc1ccccc1)C(=O)Nc1ccc(C)cc1C,5.32,91,–,70,75,–,SC [7]: 488 mg/dL; SC [8]: 270 mg/dL; SC [9]: 405 mg/dL; SC [10]: 340 mg/dL; SC [11]: 556 mg/dL; SC [12]: 307 mg/dL; SC [13]: 255 mg/dL; SC [14]: 230 mg/dL; SC [15]: 278 mg/dL; SC [16]: 343 mg/dL; SC [17]: 357 mg/dL; SC [18]: 722 mg/dL
CCCCN(CCCC)C(=O)Nc1cccc(C)c1,5.32,78,–,–,–,–,–
CCCCCCCN(Cc1ccco1)C(=O)Nc1c(Cl)cc(Cl)cc1Cl,–,–,6.39,37,34,96,–
O=C(Nc1cccc(Br)c1)N(Cc1ccccc1)Cc1ccccc1,5.24,92,–,92,86,–,–
CCCCN(CCCC)C(=O)Nc1ccc(OCC)cc1,–,–,–,–,–,–,inhibition [21]: 79%
Cc1cc(Cl)ccc1NC(=O)N(Cc1ccccc1)Cc1ccccc1,–,–,5.47,53,26,63,–
O=C(Nc1ccc([N+](=O)[O-])cc1)N(Cc1ccccc1)Cc1ccccc1,–,–,–,–,–,–,inhibition [22]: 52%
CCCCCCCN(Cc1cccs1)C(=O)Nc1cc(C)c(C)cc1C,–,–,–,54,25,–,pIC50 [20]: 5.84
CCCCN(Cc1ccccc1)C(=O)Nc1ccc(C)cc1,–,14,–,106,107,78,–
CCCCN(CCCC)C(=O)Nc1ccc(F)c(Cl)c1,4.94,91,–,83,108,–,–
CCCCCCCN(Cc1ccco1)C(=O)Nc1cc(C)c(C)cc1C,–,–,–,44,38,–,inhibition [23]: 94%
CCCCN(CCCC)C(=O)Nc1cccc(Cl)c1,5.02,88,–,105,100,–,–
O=C(Nc1ccc(Oc2ccccc2)cc1)N(Cc1ccccc1)Cc1ccccc1,5.49,94,–,66,89,–,–
Cc1cc(C)c(NC(=O)N(Cc2ccccc2)Cc2ccccc2)cc1C,–,–,6.35,47,20,69,–
O=C(Nc1ccccc1C(F)(F)F)N(Cc1ccccc1)Cc1ccccc1,–,–,–,165,76,68,–
CCCCN(CCCC)C(=O)Nc1cc(C)cc(C)c1,5.45,84,–,100,76,–,–
